Source: ChEMBL document CHEMBL4390653, “Potential anti-herpes and cytotoxic action of novel semisynthetic digitoxigenin-derivatives” (Eur J Med Chem, 2019)

Tests used:
PC-3 = experiment: Cytotoxicity against human PC3 cells assessed as inhibition of cell viability after 48 hrs by SRB assay; assay type: functional, cell-based; details: PC-3, 48 h
Outline: (§1)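 Cells seeded at 2.5 × 10^4 per well and exposed to a concentration range for 48 h, then SRB total-protein stain. PC3 grown in phenol-red-free DMEM with 1% glutamine; LNCaP in phenol-red-free RPMI 1640 with glutamine and non-essential amino acids. HCT-8 and H460 in RPMI 1640. MRC-5 (plus glutamine and non-essential amino acids) and primary gingival fibroblasts in DMEM. All media had 10% FBS, 37 °C, 5% CO2. Paclitaxel was the reference. IC50 versus untreated controls by nonlinear regression, three independent experiments.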

Human alphaherpesvirus 1 [1] = experiment: Antiviral activity against acyclovir-sensitive Herpes simplex virus 1 KOS infected in African green monkey Vero cells assessed as inhibition of viral replication after 48 hrs by naphthol blue-black staining-based plaque reduction assay; assay type: functional, organism-based; details: Human alphaherpesvirus 1, strain KOS
Outline: (§2)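 Vero cells in MEM with 10% FBS, 37 °C, 5% CO2. Confluent monolayers (2.5 × 10^5 cells/well) infected with about 100 PFU for 1 h at 37 °C. Non-cytotoxic concentrations were added after infection. Cells were then PBS-washed and overlaid with MEM plus 1.5% carboxymethylcellulose, with or without compound, for 48 h. Fixed, naphthol blue-black stained, plaques counted under a stereomicroscope. IC50 versus untreated controls by nonlinear regression; mean of three independent experiments.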

[2] = Selectivity index, ratio of Cytotoxicity against African green monkey Vero cells assessed as reduction in cell viability after 48 hrs by SRB assay to Antiviral activity against Herpes simplex virus 2-333 infected in African green monkey Vero cells assessed as inhibition of viral replication after 48 hrs by naphthol blue-black staining-based plaque reduction assay; assay type: toxicity; details: Vero cells infected with HSV-2 333, read-out: Ratio CC50/IC50
Outline: (§3)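 Selectivity index = CC50 in Vero cells (SRB, 48 h) divided by plaque-reduction IC50 for the same virus strain.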

[3] = (§4) Selectivity index, ratio of Cytotoxicity against African green monkey Vero cells assessed as reduction in cell viability after 48 hrs by SRB assay to Antiviral activity against acyclovir-sensitive Herpes simplex virus 1 KOS infected in African green monkey Vero cells assessed as inhibition of viral replication after 48 hrs by naphthol blue-black staining-based plaque reduction assay; assay type: toxicity; details: Vero cells infected with HSV-1 KOS, read-out: Ratio CC50/IC50; outline: as §3
Human alphaherpesvirus 1 [4] = experiment: Antiviral activity against acyclovir-resistant Herpes simplex virus 1 29-R infected in African green monkey Vero cells assessed as inhibition of viral replication after 48 hrs by naphthol blue-black staining-based plaque reduction assay; assay type: functional, organism-based; details: Human alphaherpesvirus 1, 29-R, Vero, 48 h; read-out: IC50; outline: as §2
[5] = as §4, with “acyclovir-resistant” for “acyclovir-sensitive”, “29-R” for “KOS”; assay type: toxicity; details: Vero cells infected with HSV-1 29-R, read-out: Ratio CC50/IC50; outline: as §3
LNCaP = experiment: Cytotoxicity against human LNCAP cells assessed as inhibition of cell viability after 48 hrs by SRB assay; assay type: functional, cell-based; outline: as §1
Human alphaherpesvirus 2 = experiment: Antiviral activity against Herpes simplex virus 2-333 infected in African green monkey Vero cells assessed as inhibition of viral replication after 48 hrs by naphthol blue-black staining-based plaque reduction assay; assay type: functional, organism-based; details: Human alphaherpesvirus 2, 333, Vero; outline: as §2
[6] = Cytotoxicity against African green monkey Vero cells assessed as reduction in cell viability after 48 hrs by SRB assay; assay type: cell-based; details: chlorocebus sabaeus
Outline: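 Vero cells in MEM with 10% FBS, seeded at 2.5 × 10^4 cells/well. Exposed to a range of concentrations for 48 h at 37 °C, 5% CO2, then sulforhodamine B total-protein staining. CC50 is the concentration reducing viability by 50% versus untreated controls, from nonlinear regression; mean ± SD of three independent experiments.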

HCT-8 = experiment: Cytotoxicity against human HCT8 cells assessed as inhibition of cell viability after 48 hrs by SRB assay; assay type: functional, cell-based; details: HCT-8, 48 h; outline: as §1
A549 = experiment: Cytotoxicity against human A549 cells assessed as inhibition of cell viability after 48 hrs by SRB assay; assay type: functional, cell-based; details: A549, 48 h
[7] = Inhibition of porcine cortex Na+/K+-ATPase alpha1/2/3 subunit using ATP as substrate preincubated for 30 mins followed by substrate addition and measured after 30 mins by malachite green reagent-based assay; parameters: species or system Sus scrofa
NCI-H460 = experiment: Cytotoxicity against human H460 cells assessed as inhibition of cell viability after 48 hrs by SRB assay; assay type: functional, cell-based; details: NCI-H460, 48 h; outline: as §1

| Compound | IC50 (PC-3) [nM] | IC50 (Human alphaherpesvirus 1 [1]) [µM] | selectivity ratio at 48 h [2] | selectivity ratio at 48 h [3] | IC50 (Human alphaherpesvirus 1 [4]) [nM] | selectivity ratio at 48 h [5] | IC50 (LNCaP) [µM] | IC50 (Human alphaherpesvirus 2) [nM] | CC50 at 48 h [6] [µM] | IC50 (HCT-8) [nM] | IC50 (A549) [nM] | IC50 [7] [µM] | IC50 (NCI-H460) [nM] |
| --- | --- | --- | --- | --- | --- | --- | --- | --- | --- | --- | --- | --- | --- |
| C[C@]12CC[C@H](n3cc(CO[C@@H]4O[C@H](CO)[C@@H](O)[C@H](O)[C@H]4O)nn3)C[C@H]1CC[C@@H]1[C@@H]2CC[C@]2(C)[C@@H](C3=CC(=O)OC3)CC[C@]12O | 2350 | 2.79 | > 140 | > 108 | 2710 | > 111 | 4.69 | 2140 | > 300 | 3700 | 2030 |  |  |
| CC(=O)OC[C@H]1O[C@@H](OCc2cn([C@H]3CC[C@@]4(C)[C@H](CC[C@@H]5[C@@H]4CC[C@]4(C)[C@@H](C6=CC(=O)OC6)CC[C@]54O)C3)nn2)[C@H](OC(C)=O)[C@@H](OC(C)=O)[C@@H]1OC(C)=O | 7050 | 6.27 | 75.1 | 45.5 | 2110 | 135 | 7.32 | 3800 | 286 | 3570 | 3740 |  |  |
| C[C@]12CC[C@H](n3cc(CO[C@@H]4O[C@H](CO)[C@@H](O[C@H]5O[C@H](CO)[C@@H](O)[C@H](O)[C@H]5O)[C@H](O)[C@H]4O)nn3)C[C@H]1CC[C@@H]1[C@@H]2CC[C@]2(C)[C@@H](C3=CC(=O)OC3)CC[C@]12O | 2740 | 4.29 | 35.2 | 34.3 | 3240 | 45.4 | 5.24 | 4180 | 147 | 5430 | 2860 |  |  |
| C[C@]12CC[C@H](NC(=O)CCl)C[C@H]1CC[C@@H]1[C@@H]2CC[C@]2(C)[C@@H](C3=CC(=O)OC3)CC[C@]12O | 1920 | 0.69 | 61.3 | 122 | 340 | 247 | 1.96 | 1370 | 84 | 1450 | 1170 |  |  |
| C[C@]12CC[C@H](n3cc(CO[C@@H]4O[C@H](CO)[C@H](O)[C@H](O)[C@H]4O)nn3)C[C@H]1CC[C@@H]1[C@@H]2CC[C@]2(C)[C@@H](C3=CC(=O)OC3)CC[C@]12O | 2750 | 0.98 | 234 | 296 | 920 | 315 | 7.49 | 1240 | 290 | 2580 | 2190 |  |  |
| C[C@]12CC[C@H](NC(=O)CBr)C[C@H]1CC[C@@H]1[C@@H]2CC[C@]2(C)[C@@H](C3=CC(=O)OC3)CC[C@]12O | 1700 |  |  |  |  |  | 3.42 |  | 36.1 | 1740 | 1400 |  |  |
| CC(=O)OC[C@H]1O[C@H](OCc2cn([C@H]3CC[C@@]4(C)[C@H](CC[C@@H]5[C@@H]4CC[C@]4(C)[C@@H](C6=CC(=O)OC6)CC[C@]54O)C3)nn2)[C@@H](OC(C)=O)[C@@H](OC(C)=O)[C@@H]1OC(C)=O | 2920 | 10.1 | 86.4 | 39 | 6010 | 65.4 | 3.13 | 4550 | 393 | 1900 | 1570 | 4.46 | 1590 |
